Our source for the MIC values is ChEMBL document CHEMBL4138284, “Biomimetic Stereoselective Sulfa-Michael Addition Leads to Platensimycin and Platencin Sulfur Analogues against Methicillin-Resistant Staphylococcus aureus” (J Nat Prod, 2018).

Format in all cases: functional
Test [1] relates to Staphylococcus aureus. The test can be described thus: Antibacterial activity against methicillin-sensitive Staphylococcus aureus isolate 2 incubated overnight by agar dilution method. The gist of the method: (§1)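 MIC by agar dilution. Strains were grown overnight in LB broth and diluted, then about 10^4 CFU (2 μL spots) were spotted onto LB agar plates containing test compound at 0.5 to 8 μg mL−1 agar. Plates were incubated overnight at 37 °C and inspected for growth. Clinical MSSA and MRSA isolates came from local hospitals.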

For test [2], the system named is Staphylococcus aureus. The test can be described thus: Antibacterial activity against methicillin-resistant Staphylococcus aureus isolate 9 incubated overnight by agar dilution method. The gist of the method: as §1
For test [3], the system named is Staphylococcus aureus. Put plainly: Antibacterial activity against methicillin-sensitive Staphylococcus aureus isolate 4 incubated overnight by agar dilution method. The gist of the method:
as §1

The test system of test [4] is Staphylococcus aureus. The test can be described thus: Antibacterial activity against methicillin-resistant Staphylococcus aureus isolate 7 incubated overnight by agar dilution method. In outline:
as §1

Test [5] deals with Staphylococcus aureus. The test can be described thus: Antibacterial activity against methicillin-sensitive Staphylococcus aureus isolate 1 incubated overnight by agar dilution method. The gist of the method: as §1
Test [6] has as its system Staphylococcus aureus. Put plainly: Antibacterial activity against Staphylococcus aureus ATCC 29213 incubated overnight by agar dilution method. In outline:
as §1

Test [7] relates to Staphylococcus aureus. The test can be described thus: Antibacterial activity against methicillin-resistant Staphylococcus aureus isolate 5 incubated overnight by agar dilution method. In outline:
as §1

Test [8] relates to Staphylococcus aureus. Put plainly: Antibacterial activity against methicillin-resistant Staphylococcus aureus isolate 8 incubated overnight by agar dilution method. The gist of the method: as §1
The test system of test [9] is Staphylococcus aureus. The test can be described thus: Antibacterial activity against methicillin-resistant Staphylococcus aureus isolate 10 incubated overnight by agar dilution method. In outline:
as §1

Test [10] deals with Staphylococcus aureus. Put plainly: Antibacterial activity against methicillin-sensitive Staphylococcus aureus isolate 3 incubated overnight by agar dilution method. In outline:
as §1

The subject of test [11] is Staphylococcus aureus. The test can be described thus: Antibacterial activity against methicillin-resistant Staphylococcus aureus isolate 6 incubated overnight by agar dilution method. In outline:
as §1

The test system of test [12] is Staphylococcus aureus. The test can be described thus: Antibacterial activity against methicillin-resistant Staphylococcus aureus isolate 11 incubated overnight by agar dilution method. In outline:
as §1

Converted amounts (≈) assume the structure as drawn.

Regarding `C[C@]12C[C@@]34C=CC(=O)[C@@](C)(CCC(=O)Nc5c(O)ccc(C(=O)O)c5O)[C@@H]3[C@H](C[C@@H]1C4)O2`, the MIC in the test on Staphylococcus aureus [1] came to 0.5 µg/mL (≈ 1.13 µM); in the test on Staphylococcus aureus [2], 1 µg/mL (≈ 2.27 µM); in the test with Staphylococcus aureus [3], 0.5 µg/mL (≈ 1.13 µM); in the test on Staphylococcus aureus [4], 1 µg/mL (≈ 2.27 µM); in the test with Staphylococcus aureus [5], 0.5 µg/mL (≈ 1.13 µM); in the test with Staphylococcus aureus [6] it was 1 µg/mL (≈ 2.27 µM). The minimal inhibitory concentration (MIC) was 1 µg/mL (≈ 2.27 µM) with Staphylococcus aureus [7]; 1 µg/mL (≈ 2.27 µM) in the test on Staphylococcus aureus [8]; 0.5 µg/mL (≈ 1.13 µM) against Staphylococcus aureus [9]; 0.5 µg/mL (≈ 1.13 µM) against Staphylococcus aureus [10]; 1 µg/mL (≈ 2.27 µM) in the test with Staphylococcus aureus [11]; 1 µg/mL (≈ 2.27 µM) with Staphylococcus aureus [12].

Turning to `C[C@]12C[C@]34C[C@@H]1C[C@H](O2)[C@H]3[C@](C)(CCC(=O)Nc1c(O)ccc(C(=O)O)c1O)C(=O)C[C@@H]4SC(=O)c1cc(F)cc(F)c1`, the MIC worked out at 1 µg/mL (≈ 1.62 µM) in the test on Staphylococcus aureus [1]; 2 µg/mL (≈ 3.25 µM) against Staphylococcus aureus [2]; 2 µg/mL (≈ 3.25 µM) against Staphylococcus aureus [3]; 2 µg/mL (≈ 3.25 µM) with Staphylococcus aureus [4]; 1 µg/mL (≈ 1.62 µM) in the test with Staphylococcus aureus [5]; 2 µg/mL (≈ 3.25 µM) against Staphylococcus aureus [6]. Moreover, the MIC with Staphylococcus aureus [7] came to 2 µg/mL (≈ 3.25 µM); against Staphylococcus aureus [8] it was 2 µg/mL (≈ 3.25 µM); in the test on Staphylococcus aureus [9], 2 µg/mL (≈ 3.25 µM); against Staphylococcus aureus [10] it was 2 µg/mL (≈ 3.25 µM); against Staphylococcus aureus [11] it was 1 µg/mL (≈ 1.62 µM).

Consider `C[C@]12C[C@]34C[C@@H]1C[C@H](O2)[C@H]3[C@](C)(CCC(=O)Nc1c(O)ccc(C(=O)O)c1O)C(=O)C[C@@H]4SC(=O)c1ccccc1F`, for which the MIC against Staphylococcus aureus [1] stood at 1 µg/mL (≈ 1.67 µM); against Staphylococcus aureus [2] it was 1 µg/mL (≈ 1.67 µM); against Staphylococcus aureus [3], 1 µg/mL (≈ 1.67 µM); against Staphylococcus aureus [4], 2 µg/mL (≈ 3.35 µM); against Staphylococcus aureus [5] it was 1 µg/mL (≈ 1.67 µM); against Staphylococcus aureus [6], 1 µg/mL (≈ 1.67 µM). Further, the MIC is 2 µg/mL (≈ 3.35 µM) with Staphylococcus aureus [7]; 1 µg/mL (≈ 1.67 µM) against Staphylococcus aureus [8]; 1 µg/mL (≈ 1.67 µM) against Staphylococcus aureus [9]; 1 µg/mL (≈ 1.67 µM) in the test on Staphylococcus aureus [10]; 1 µg/mL (≈ 1.67 µM) against Staphylococcus aureus [11]; 2 µg/mL (≈ 3.35 µM) in the test with Staphylococcus aureus [12].

As to `C[C@]12C[C@]34C[C@@H]1C[C@H](O2)[C@H]3[C@](C)(CCC(=O)Nc1c(O)ccc(C(=O)O)c1O)C(=O)C[C@@H]4SC(=O)c1ccc([N+](=O)[O-])cc1`, the MIC against Staphylococcus aureus [1] stood at 1 µg/mL (≈ 1.6 µM); with Staphylococcus aureus [2] it was 1 µg/mL (≈ 1.6 µM); with Staphylococcus aureus [3], 1 µg/mL (≈ 1.6 µM); with Staphylococcus aureus [4] it was 2 µg/mL (≈ 3.2 µM); against Staphylococcus aureus [5], 1 µg/mL (≈ 1.6 µM); in the test with Staphylococcus aureus [6], 1 µg/mL (≈ 1.6 µM). Besides, the MIC in the test with Staphylococcus aureus [7] was 2 µg/mL (≈ 3.2 µM); in the test with Staphylococcus aureus [8] it was 1 µg/mL (≈ 1.6 µM); against Staphylococcus aureus [9], 1 µg/mL (≈ 1.6 µM); with Staphylococcus aureus [10] it was 1 µg/mL (≈ 1.6 µM); in the test with Staphylococcus aureus [11], 1 µg/mL (≈ 1.6 µM); against Staphylococcus aureus [12], 8 µg/mL (≈ 12.8 µM).

Take `C[C@]12C[C@]34C[C@@H]1C[C@H](O2)[C@H]3[C@](C)(CCC(=O)Nc1c(O)ccc(C(=O)O)c1O)C(=O)C[C@@H]4SC(=O)c1cccc(C(F)(F)F)c1`: the MIC against Staphylococcus aureus [1] was 1 µg/mL (≈ 1.54 µM); against Staphylococcus aureus [2], 1 µg/mL (≈ 1.54 µM); against Staphylococcus aureus [3], 0.5 µg/mL (≈ 0.772 µM); against Staphylococcus aureus [4], 2 µg/mL (≈ 3.09 µM); against Staphylococcus aureus [5], 1 µg/mL (≈ 1.54 µM); in the test on Staphylococcus aureus [6], 2 µg/mL (≈ 3.09 µM). Also, the MIC with Staphylococcus aureus [7] came to 1 µg/mL (≈ 1.54 µM); against Staphylococcus aureus [8], 1 µg/mL (≈ 1.54 µM); against Staphylococcus aureus [9], 1 µg/mL (≈ 1.54 µM); in the test on Staphylococcus aureus [10], 1 µg/mL (≈ 1.54 µM); in the test on Staphylococcus aureus [11], 1 µg/mL (≈ 1.54 µM); against Staphylococcus aureus [12], 2 µg/mL (≈ 3.09 µM).

With `C[C@]12C[C@]34C[C@@H]1C[C@H](O2)[C@H]3[C@](C)(CCC(=O)Nc1c(O)ccc(C(=O)O)c1O)C(=O)C[C@@H]4SC(=O)c1ccc(F)cc1`, the MIC in the test on Staphylococcus aureus [1], in the test with Staphylococcus aureus [2], in the test with Staphylococcus aureus [3], in the test on Staphylococcus aureus [4], in the test with Staphylococcus aureus [5] and against Staphylococcus aureus [6] was 1 µg/mL (≈ 1.67 µM) each time. The MIC against Staphylococcus aureus [7] was 2 µg/mL (≈ 3.35 µM); against Staphylococcus aureus [8] it was 2 µg/mL (≈ 3.35 µM); against Staphylococcus aureus [9] it was 1 µg/mL (≈ 1.67 µM); in the test on Staphylococcus aureus [10] it was 1 µg/mL (≈ 1.67 µM); in the test on Staphylococcus aureus [11], 1 µg/mL (≈ 1.67 µM); in the test on Staphylococcus aureus [12], 2 µg/mL (≈ 3.35 µM).

In the case of `Cc1ccc(C(=O)S[C@H]2CC(=O)[C@@](C)(CCC(=O)Nc3c(O)ccc(C(=O)O)c3O)[C@@H]3[C@@H]4C[C@H]5C[C@]23C[C@]5(C)O4)cc1`, the MIC in the test with Staphylococcus aureus [1] was found to be 1 µg/mL (≈ 1.68 µM); against Staphylococcus aureus [2], 1 µg/mL (≈ 1.68 µM); in the test with Staphylococcus aureus [3] it was 1 µg/mL (≈ 1.68 µM); against Staphylococcus aureus [4] it was 2 µg/mL (≈ 3.37 µM); in the test with Staphylococcus aureus [5], 1 µg/mL (≈ 1.68 µM); against Staphylococcus aureus [6] it was 1 µg/mL (≈ 1.68 µM). Besides, the MIC against Staphylococcus aureus [7] came out at 2 µg/mL (≈ 3.37 µM); in the test on Staphylococcus aureus [8], 1 µg/mL (≈ 1.68 µM); against Staphylococcus aureus [9], 1 µg/mL (≈ 1.68 µM); with Staphylococcus aureus [10] it was 1 µg/mL (≈ 1.68 µM); against Staphylococcus aureus [11], 1 µg/mL (≈ 1.68 µM); in the test on Staphylococcus aureus [12], 2 µg/mL (≈ 3.37 µM).
